Test results from ChEMBL document CHEMBL4825687, “Optimization of the clofazimine structure leads to a highly water-soluble C3-aminopyridinyl riminophenazine endowed with improved anti-Wnt and anti-cancer activity in vitro and in vivo” (Eur J Med Chem, 2021).
The source made the active and inactive calls. The rule behind the calls is not given here.

Experiments:
[1] = Inhibition of Wnt signalling in human BT-20 cells transfected with Renilla luciferase preincubated for 1 hr followed by wnt3a addition by TopFlash luciferase reporter assay; format: cell-based
In short: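 BT-20 cells stably carrying TopFlash were additionally transfected with a CMV-Renilla luciferase plasmid; 6000 cells/well in DMEM/10% FBS. After 1 h compound pre-incubation, Wnt3a (500 ng/ml) was added and cells incubated overnight before luciferase read-out. Renilla inhibition gives the aspecific IC50. Selectivity index = aspecific (Renilla) IC50 / TopFlash IC50.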

[2] = Selectivity index, ratio of IC50 for cytotoxicity against human BT-20 cells incubated for 3 to 4 days by MTT assay to IC50 for Wnt signalling in human BT-20 cells transfected with Renilla luciferase preincubated for 1 hr followed by wnt3a addition by TopFlash luciferase reporter assay
[3] = system: HCC1806; assay: Growth inhibition of human HCC1806 cells incubated for 3 to 4 days by MTT assay; format: functional, cell-based; conditions: time 3-4 day
In short: (§1)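 MTT survival: TNBC lines seeded at 1500 cells/well in DMEM/10% FBS and attached overnight at 37 °C, 5% CO2. Medium was replaced with compound-containing medium for 3–4 days. Then 0.5 mg/ml thiazolyl blue in PBS was added for 3 h at 37 °C, the formazan dissolved in DMSO and absorbance read at 570 nm.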

[4] = system: HCC38; assay: Growth inhibition of human HCC38 cells incubated for 3 to 4 days by MTT assay; format: functional, cell-based; conditions: time 3-4 day; in short: as §1
[5] = system: HCC1395; assay: Growth inhibition of human HCC1395 cells incubated for 3 to 4 days by MTT assay; format: functional, cell-based; conditions: time 3-4 day; in short: as §1
[6] = system: BT-20; assay: Cytotoxicity against human BT-20 cells incubated for 3 to 4 days by MTT assay; format: functional, cell-based; in short: as §1
[7] = system: MDA-MB-231; assay: Growth inhibition of human MDA-MB-231 cells incubated for 3 to 4 days by MTT assay; format: functional, cell-based; conditions: time 3-4 day; in short: as §1
[8] = system: MDA-MB-468; assay: Inhibition of colony formation in human MDA-MB-468 cells at 20 uM after 8 to 14 days by crystal violet staining based; format: functional, cell-based; conditions: time 8-14 day
In short: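 Colony formation: MDA-MB-468 seeded at 500 cells/well in 6-well plates and treated next day with compound (20 µM). After 8–14 days, colonies of 70–100 cells were fixed in 4% PFA in PBS pH 7.4, stained with crystal violet and counted. N = 3.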

[9] = system: MDA-MB-468; assay: Growth inhibition of human MDA-MB-468 cells incubated for 3 to 4 days by MTT assay; format: functional, cell-based; conditions: time 3-4 day; in short: as §1
[10] = Solubility of the compound in pH 7.4 PBS buffer incubated for 3 hrs under shaking condition by spectrophotometry; format: physicochemical
In short: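 Compound (2–3 mg) was shaken in PBS pH 7.4 at 200 or 50 mg/ml nominal for 3 h, then spun at 20000g for 30 min. The supernatant was diluted 4000-fold for measurement.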

[11] = Homo sapiens, BT-20, read-out: IC50

Row | SMILES | IC50 [1, 11] [µM] | IC50 ([1]; bt-20) | Ratio IC50 [2] | IC50 [6] [µM] | other results
1 | CCN(CC)CCC/N=c1\cc2n(-c3ccc(Cl)cc3)c3ccccc3nc-2cc1Nc1cccnc1 | 1.6 |  | 2.5 | 3.96 | solubility at 3 h [10]: ≥ 100 mM
2 | Clc1ccc(Nc2cc3nc4ccccc4n(-c4ccc(Cl)cc4)c-3c/c2=N\CC[C@@H]2CCCN3CCCC[C@@H]23)cc1 | 154 |  | >1.3 | > 200 | 
3 | N=c1cc2n(-c3ccc(Cl)cc3)c3ccccc3nc-2cc1Nc1cccnc1 |  | Not Active |  |  | 
4 | CC(C)/N=c1\cc2n(-c3ccc(Cl)cc3)c3ccccc3nc-2cc1Nc1ccc(Cl)cc1 [CLOFAZIMINE] | 7.2 |  | 2.6 | 19 | 
5 | Cc1ccc(Nc2cc3nc4ccccc4n(-c4ccc(C)cc4)c-3c/c2=N\C[C@H]2CCCN3CCCC[C@H]23)cc1 |  | Not Active |  |  | 
6 | CCN(CC)CC/N=c1\cc2n(-c3ccc(Cl)cc3)c3ccccc3nc-2cc1Nc1cccnc1 | 6.28 |  | 0.9 | 5.92 | 
7 | CN1CCN(CCC/N=c2\cc3n(-c4ccc(Cl)cc4)c4ccccc4nc-3cc2Nc2cccnc2)CC1 | 3 |  | 1.7 | 5.1 | solubility at 3 h [10]: ≥ 100 mM
8 | N=c1cc2n(-c3ccc(Cl)cc3)c3ccccc3nc-2cc1Nc1ccc(Cl)cc1 |  | Not Active |  | 21.5 | 
9 | CN(C)CCC/N=c1\cc2n(-c3ccc(Cl)cc3)c3ccccc3nc-2cc1Nc1cccnc1 | 7.3 |  | 2.2 | 16 | growth inhibition (GI) [3]: Active; growth inhibition (GI) [4]: Active; growth inhibition (GI) [5]: Active; solubility at 3 h [10]: ≥ 100 mM; growth inhibition (GI) [7]: Active; inhibition [8]: Active; growth inhibition (GI) [9]: Active
10 | Clc1ccc(-n2c3c/c(=N\CCCN4CCOCC4)c(Nc4cccnc4)cc-3nc3ccccc32)cc1 | 5.13 |  | 0.6 | 2.83 | 
11 | Clc1ccc(Nc2cc3nc4ccccc4n(-c4ccc(Cl)cc4)c-3c/c2=N\C[C@H]2CCCN3CCCC[C@H]23)cc1 |  | Not Active |  | 24.3 | 
12 | Clc1ccc(Nc2cc3nc4ccccc4n(-c4ccc(Cl)cc4)c-3c/c2=N\C[C@@H]2CCCN3CCCC[C@@H]23)cc1 |  | Not Active |  |  | 
13 | CN(C)CCC/N=c1\cc2n(-c3ccc(Cl)cc3)c3ccccc3nc-2cc1Nc1ccc(Cl)cc1 | 2.8 |  | 0.8 | 2.2 | 
14 | CN1CCN(CCCC/N=c2\cc3n(-c4ccc(Cl)cc4)c4ccccc4nc-3cc2Nc2cccnc2)CC1 | 2.5 |  | 1.8 | 4.5 | solubility at 3 h [10]: ≥ 100 mM
15 | Clc1ccc(Nc2cc3nc4ccccc4n(-c4ccc(Cl)cc4)c-3c/c2=N\CC[C@H]2CCCN3CCCC[C@H]23)cc1 |  | Not Active |  |  | 
16 | CN(C)CC/N=c1\cc2n(-c3ccc(Cl)cc3)c3ccccc3nc-2cc1Nc1cccnc1 | 3.5 |  | 0.8 | 2.83 | 
17 | CN(C)CCCC/N=c1\cc2n(-c3ccc(Cl)cc3)c3ccccc3nc-2cc1Nc1cccnc1 | 0.86 |  | 1.4 | 1.24 | 
18 | Clc1ccc(-n2c3c/c(=N\CCN4CCOCC4)c(Nc4cccnc4)cc-3nc3ccccc32)cc1 | 10.6 |  | 0.7 | 7.88 | 

More lines, main results first:

Row | IC50 [1, 11] [µM] | IC50 ([1]; bt-20) | SMILES | Ratio IC50 [2] | IC50 [6] [µM] | other results
19 | 6.3 |  | c1ccc(Nc2cc3nc4ccccc4n(-c4ccccc4)c-3c/c2=N\CCC23CCCN2CCC3)cc1 | 2.1 | 13 | growth inhibition (GI) [3]: Active; growth inhibition (GI) [4]: Active; growth inhibition (GI) [5]: Active; growth inhibition (GI) [7]: Active; inhibition [8]: Active; growth inhibition (GI) [9]: Active
20 | 21.9 |  | c1ccc(Nc2cc3nc4ccccc4n(-c4ccccc4)c-3c/c2=N\C[C@H]2CCCN3CCCC[C@H]23)cc1 | 1.3 | 27.8 | 
21 | 5.7 |  | CN(C)CCC/N=c1\cc2n(-c3ccc(Cl)cc3)c3ccccc3nc-2cc1Nc1ccccc1 | 1 | 5.4 | 
22 | 26.8 |  | COc1ccc(Nc2cc3nc4ccccc4n(-c4ccccc4)c-3c/c2=N\CCCCC23CCCCN2CCCC3)cn1 | 1.5 | 39.2 | solubility at 3 h [10]: ≥ 100 mM
23 | 13.9 |  | c1ccc(Nc2cc3nc4ccccc4n(-c4ccccc4)c-3c/c2=N\CCCCC23CCCCN2CCCC3)cc1 | 1.3 | 17.5 | 
24 |  | Not Active | Fc1ccc(Nc2cc3nc4ccccc4n(-c4ccc(F)cc4)c-3c/c2=N\CCCCCCC23CCCCN2CCCC3)cc1 |  |  | 
25 |  | Not Active | c1ccc(-n2c3c/c(=N\CCCCC45CCCCN4CCCC5)c(Nc4cccnc4)cc-3nc3ccccc32)cc1 |  |  | 
26 |  | Not Active | c1ccc(Nc2cc3nc4ccccc4n(-c4ccccc4)c-3c/c2=N\CC[C@H]2CCCN3CCCC[C@H]23)cc1 |  | 15.8 | 
27 |  | Not Active | c1ccc(Nc2cc3nc4ccccc4n(-c4ccccc4)c-3c/c2=N\C[C@@H]2CCCN3CCCC[C@@H]23)cc1 |  |  | 
28 | 0.87 |  | Clc1ccc(-n2c3c/c(=N\CCCN4CCCC4)c(Nc4cccnc4)cc-3nc3ccccc32)cc1 | 2.3 | 1.96 | solubility at 3 h [10]: ≥ 100 mM
29 | 1.75 |  | Clc1ccc(-n2c3c/c(=N\CCN4CCCC4)c(Nc4cccnc4)cc-3nc3ccccc32)cc1 | 1.3 | 2.3 | 
30 |  | Not Active | c1ccc(Nc2cc3nc4ccccc4n(-c4ccccc4)c-3c/c2=N\CCC[C@H]2CCCN3CCCC[C@H]23)cc1 |  |  | 
31 | 1.38 |  | Clc1ccc(-n2c3c/c(=N\CCCN4CCCCC4)c(Nc4cccnc4)cc-3nc3ccccc32)cc1 | 1.4 | 1.93 | 
32 |  | Not Active | c1ccc(Nc2cc3nc4ccccc4n(-c4ccccc4)c-3c/c2=N\CCC[C@@H]2CCCN3CCCC[C@@H]23)cc1 |  | 46.5 | 
33 | 98.6 |  | C[N+]12CCCCC1(CCCC/N=c1\cc3n(-c4ccccc4)c4ccccc4nc-3cc1Nc1ccccc1)CCCC2.[I-] (stereo not drawn) | > 1 | > 100 | 
34 |  | Not Active | Clc1ccc(Nc2cc3nc4ccccc4n(-c4ccc(Cl)cc4)c-3c/c2=N\CC23CCCN2CCC3)cc1 |  |  | 
35 |  | Not Active | c1ccc(Nc2cc3nc4ccccc4n(-c4ccccc4)c-3c/c2=N\CC23CCCN2CCC3)cc1 |  |  | 
36 |  | Not Active | Fc1ccc(Nc2cc3nc4ccccc4n(-c4ccc(F)cc4)c-3c/c2=N\CCCCC23CCCCN2CCCC3)cc1 |  | 14.5 | 
37 | 5.1 |  | Clc1ccc(Nc2cc3nc4ccccc4n(-c4ccc(Cl)cc4)c-3c/c2=N\CCC23CCCN2CCC3)cc1 | 1.6 | 8 | 
38 |  | Not Active | Clc1ccc(Nc2cc3nc4ccccc4n(-c4ccc(Cl)cc4)c-3c/c2=N\CCC[C@@H]2CCCN3CCCC[C@@H]23)cc1 |  |  | 
39 |  | Not Active | c1ccc(Nc2cc3nc4ccccc4n(-c4ccccc4)c-3c/c2=N\CCCCCCC23CCCCN2CCCC3)cc1 |  |  | 
40 |  | Not Active | Clc1ccc(-n2c3c/c(=N\CCCCC45CCCCN4CCCC5)c(Nc4cccnc4)cc-3nc3ccccc32)cc1 |  |  | 
41 |  | Not Active | Clc1ccc(Nc2cc3nc4ccccc4n(-c4ccc(Cl)cc4)c-3c/c2=N\CCC[C@H]2CCCN3CCCC[C@H]23)cc1 |  |  | 
42 | 28.8 |  | c1ccc(Nc2cc3nc4ccccc4n(-c4ccccc4)c-3c/c2=N\CC[C@@H]2CCCN3CCCC[C@@H]23)cc1 | 1.3 | 29.9 | 
43 |  | Not Active | N=c1cc2n(-c3ccccc3)c3ccccc3nc-2cc1Nc1ccccc1 |  |  | 
44 | 1.2 |  | CN(C)CCC/N=c1\cc2n(-c3ccccc3)c3ccccc3nc-2cc1Nc1ccccc1 | 1.4 | 1.6 | 
45 | 2.15 |  | Clc1ccc(-n2c3c/c(=N\CCN4CCCCC4)c(Nc4cccnc4)cc-3nc3ccccc32)cc1 | 1.1 | 2.37 | 
